Broadly, the GI50 is the concentration giving 50% growth inhibition. Broadly, the IC50 is the concentration that gives 50% inhibition.

The record followed here is ChEMBL document CHEMBL1126694, “Antitumor agents. 141. Synthesis and biological evaluation of novel thiocolchicine analogs: N-acyl-, N-aroyl-, and N-(substituted benzyl)deacetylthiocolchicines as potent cytotoxic and antimitotic compounds” (J Med Chem, 1993).

Assay type in all cases: functional
In one experiment the test system is A549. Put plainly: In vitro cytotoxicity against A549/ATCC cell line. To be noted: Homo sapiens. The essentials: (§1)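 Tested by the NCI in its tumor cell panel. GI50 (M) is reported as the concentration that caused 50% inhibition of tumor cell growth.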
The target in the next experiment is Tubulin. Briefly: In vitro inhibition of tubulin polymerization.
The test system of the next experiment is SNB-19. Briefly: In vitro cytotoxicity against SNB-19 cell line. The note with it: Homo sapiens. The gist of the method: as §1
Experiment [1] can be described thus: In vitro cytotoxicity against RXF cell line. To be noted: Homo sapiens. The essentials: as §1
The next experiment concerns DMS-114. Put plainly: In vitro cytotoxicity against DMS114 cell line. To be noted: Homo sapiens. The gist of the method: as §1
A further experiment deals with SR. Put plainly: In vitro cytotoxicity against SR cell line. To be noted: Homo sapiens. The gist of the method: as §1
The test system of the next experiment is HCT-15. Put plainly: In vitro cytotoxicity against HCT-15 cell line. The note with it: Homo sapiens. The gist of the method: as §1
Another experiment concerns OVCAR. Briefly: In vitro cytotoxicity against OVCAR cell line. To be noted: Homo sapiens. The gist of the method:
as §1

A further experiment has as its system SK-MEL-5. Briefly: In vitro cytotoxicity against SK-MEL-5 cell line. To be noted: Homo sapiens. The essentials: as §1

Where only a bound is given, the exact number is not on record here.

As to `COc1cc(CN[C@H]2CCc3cc(OC)c(OC)c(OC)c3-c3ccc(SC)c(=O)cc32)cc(OC)c1`, the GI50 was 37.1 nM in the experiment on A549; 67.6 nM in the experiment on SNB-19; below 10 nM in experiment [1]; 16.6 nM in the experiment on DMS-114; below 10 nM with SR; below 10 nM in the experiment on HCT-15. Besides, it took 3400 nM to reach half-maximal inhibition against Tubulin (IC50).

As to `CCOC(=O)c1c(OC)cc(C(=O)N[C@H]2CCc3cc(OC)c(OC)c(OC)c3-c3ccc(SC)c(=O)cc32)cc1OC`, the GI50 in the experiment on A549 is 427 nM; with SNB-19, 324 nM; in [1], 234 nM; in the experiment on OVCAR it was 32.4 nM; with DMS-114 it was 26.3 nM; in the experiment on SK-MEL-5, 45.7 nM. The compound further gave a concentration for 50% growth inhibition (GI50) in the experiment with HCT-15 of 447 nM.

With `COc1cc2c(c(OC)c1OC)-c1ccc(OC)c(=O)cc1[C@@H](NC(C)=O)CC2` [COLCHICINE], the GI50 in the experiment with A549, with OVCAR, in the experiment on SK-MEL-5 and with HCT-15 was below 63.1 nM throughout.

On to `COc1cc2c(c(OC)c1OC)-c1ccc(SC)c(=O)cc1[C@@H](NC(=O)c1ccc(OC(C)=O)cc1)CC2`, for which the GI50 with A549 was below 100 nM; in the experiment on SNB-19, 21.4 nM; in experiment [1], 27.5 nM; with OVCAR, 15.1 nM; with DMS-114, 14.4 nM; with SK-MEL-5, 19.5 nM. Besides, the 50% growth inhibitory concentration (GI50) with SR is 7.76 nM; in the experiment on HCT-15 it was below 100 nM.

In the case of `COc1cc2c(c(OC)c1OC)-c1ccc(SC)c(=O)cc1[C@@H](NCc1ccccc1[N+](=O)[O-])CC2`, the 50% growth inhibitory concentration (GI50) (in the experiment with A549; with SNB-19; in [1]; with OVCAR; in the experiment with DMS-114; in the experiment with SK-MEL-5) was below 10 nM in each case. This compound also had a concentration for 50% growth inhibition (GI50) in the experiment on HCT-15 below 10 nM. This compound also displayed a concentration for half-maximal inhibition (IC50) at Tubulin of 3200 nM.

For the compound `COc1cc2c(c(OC)c1OC)-c1ccc(SC)c(=O)cc1[C@@H](NC(=O)c1cccc([N+](=O)[O-])c1)CC2`, the concentration for 50% growth inhibition (GI50) with A549 is 33.1 nM; in the experiment on SNB-19, 26.9 nM; in experiment [1], 16.6 nM; in the experiment on OVCAR, 19.1 nM; in the experiment with DMS-114, 16.6 nM; in the experiment on SK-MEL-5, 18.2 nM. Also, the GI50 in the experiment with SR was 8.51 nM; in the experiment on HCT-15 it was 26.9 nM. In addition, on Tubulin, the IC50 was determined as 3400 nM.

With `COc1cc(C(=O)N[C@H]2CCc3cc(OC)c(OC)c(OC)c3-c3ccc(SC)c(=O)cc32)cc(OC)c1OC`, the GI50 is 17 nM with A549; 33.9 nM in experiment [1]; below 10 nM in the experiment with OVCAR; below 10 nM in the experiment with DMS-114; below 10 nM in the experiment with SK-MEL-5; below 10 nM in the experiment on SR.

On to `COc1cc2c(c(OC)c1OC)-c1ccc(SC)c(=O)cc1[C@@H](NCc1ccc([N+](=O)[O-])cc1)CC2`, for which the GI50 (with A549; in the experiment with SNB-19; in experiment [1]; with OVCAR; in the experiment on DMS-114; in the experiment on SK-MEL-5) was below 10 nM in each case. Further, the GI50 in the experiment with SR and with HCT-15 was below 10 nM throughout. At Tubulin, this compound displayed an IC50 of 2800 nM.

On to `COc1cc2c(c(OC)c1OC)-c1ccc(SC)c(=O)cc1[C@@H](NC(=O)c1ccc(F)cc1)CC2`, for which the GI50 in the experiment with A549 is 49 nM; with SNB-19 it was 28.8 nM; in the experiment with OVCAR it was 18.2 nM; in the experiment on DMS-114, 26.9 nM; in the experiment with SK-MEL-5, 30.2 nM; with SR it was 16.6 nM. Besides, the GI50 in the experiment with HCT-15 is 42.7 nM.

In the case of `COc1cc2c(c(OC)c1OC)-c1ccc(SC)c(=O)cc1[C@@H](NC(=O)c1ccc([N+](=O)[O-])cc1)CC2`, the concentration for 50% growth inhibition (GI50) (in the experiment with A549; in the experiment on SNB-19; in experiment [1]; in the experiment with OVCAR; in the experiment with DMS-114; with SK-MEL-5) was below 10 nM throughout. Besides, the concentration for 50% growth inhibition (GI50) in the experiment on SR and with HCT-15 was below 10 nM each time.

For `COc1cc2c(c(OC)c1OC)-c1ccc(SC)c(=O)cc1[C@@H](NC(=O)c1ccc(Cl)cc1)CC2`, the GI50 (with A549; in the experiment with SNB-19; in [1]; with OVCAR; with DMS-114; in the experiment on SK-MEL-5) was below 10 nM throughout. Further, the 50% growth inhibitory concentration (GI50) with SR and with HCT-15 was below 10 nM in each case.

With `CCCCCC(=O)N[C@H]1CCc2cc(OC)c(OC)c(OC)c2-c2ccc(SC)c(=O)cc21`, the GI50 (in the experiment on A549; with SNB-19; in experiment [1]; in the experiment with OVCAR; in the experiment with DMS-114; in the experiment on SK-MEL-5) was below 10 nM throughout. Besides, the GI50 with SR and with HCT-15 was below 10 nM each time.

For the compound `COc1ccc(CN[C@H]2CCc3cc(OC)c(OC)c(OC)c3-c3ccc(SC)c(=O)cc32)c(OC)c1OC`, 2500 nM corresponded to half-maximal inhibition against Tubulin (IC50). The GI50 in the experiment with OVCAR, in the experiment on DMS-114, with SK-MEL-5, with SR and in the experiment on HCT-15 was below 10 nM in each case.

Take `COc1cc2c(c(OC)c1OC)-c1ccc(SC)c(=O)cc1[C@@H](NCc1ccc(F)cc1)CC2`: the GI50 (in the experiment with A549; in the experiment on SNB-19; in experiment [1]; in the experiment with OVCAR; in the experiment with SK-MEL-5; in the experiment on SR) was below 7.59 nM each time. The same compound had a 50% growth inhibitory concentration (GI50) with HCT-15 below 7.59 nM. This compound gave an IC50 against Tubulin of 2300 nM.

For the compound `COc1cc2c(c(OC)c1OC)-c1ccc(SC)c(=O)cc1[C@@H](NC(=O)c1ccc(C#N)cc1)CC2`, the GI50 in the experiment with A549, in the experiment with SNB-19, in the experiment on OVCAR, in the experiment with DMS-114, in the experiment with SK-MEL-5 and in the experiment with SR was below 10 nM each time. In addition, the GI50 with HCT-15 is below 10 nM.

As for `COc1cc2c(c(OC)c1OC)-c1ccc(SC)c(=O)cc1[C@@H](NCc1cccc(C#N)c1)CC2`, the GI50 (in the experiment with A549; in the experiment on SNB-19; in experiment [1]; in the experiment on OVCAR; in the experiment with DMS-114; in the experiment with SK-MEL-5) was below 7.59 nM in each case. The GI50 in the experiment with SR and in the experiment on HCT-15 was below 7.59 nM in each case. For the same compound, the half-inhibitory concentration (IC50) at Tubulin turned out to be 2500 nM.

Regarding `COc1cc2c(c(OC)c1OC)-c1ccc(SC)c(=O)cc1[C@@H](NCc1ccc(C#N)cc1)CC2`, the GI50 (in the experiment with A549; with SNB-19; in experiment [1]; in the experiment on OVCAR; in the experiment with DMS-114; with SK-MEL-5) was below 10 nM throughout. Also, the GI50 in the experiment with SR and in the experiment with HCT-15 was below 10 nM in each case. The compound also yielded an IC50 against Tubulin of 2300 nM.

On to `COc1cc2c(c(OC)c1OC)-c1ccc(SC)c(=O)cc1[C@@H](NCc1cccc([N+](=O)[O-])c1)CC2`, for which the GI50 (in the experiment with A549; with SNB-19; in experiment [1]; in the experiment on OVCAR; in the experiment on DMS-114; in the experiment on SK-MEL-5) was below 10 nM throughout. In addition, the GI50 in the experiment on SR is above 100000 nM; in the experiment with HCT-15 it was below 10 nM. The half-inhibitory concentration (IC50) on Tubulin turned out to be 2800 nM.
